These compounds were tested against Protein farnesyltransferase (Bos taurus, UniProt P29702+P49355) (assay: Inhibition of bovine brain farnesyltransferase (FTase) farnesylation of viral K-Ras).
Method in brief: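 Partially purified bovine brain farnesyltransferase, used as a crude dialysate. Substrates were viral K-Ras protein and [3H]farnesyl pyrophosphate. It was calculated by comparing untreated enzyme activity with activity at known inhibitor concentrations.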

Row | IC50 [µM] | Compound
1 | > 3.7 | O=C1CC(c2cccc(Br)c2)[C@H]([N+](=O)[O-])[C@@H](c2ccc(O)cc2)N1Cc1ccc[n+]([O-])c1 (stereo not given in full)
2 | 0.41 | Cc1cccc(C2CC(=O)N(Cc3cccnc3)[C@H](c3ccc(O)cc3)[C@H]2[N+](=O)[O-])c1 (stereo not given in full)
3 | > 3.7 | O=C1CC(c2cccc(Br)c2)[C@H]([N+](=O)[O-])[C@@H](c2ccc(O)cc2)N1Cc1ccncc1 (stereo not given in full)
4 | 0.42 | O=C1CC(c2cccc(Br)c2)[C@H]([N+](=O)[O-])[C@@H](c2ccc(O)cc2)N1Cc1cccnc1 (stereo in doubt)
5 | > 3.7 | N[C@H]1C(c2cccc(Br)c2)CC(=O)N(Cc2cccnc2)[C@@H]1c1ccc(O)cc1 (stereo not given in full)
6 | 0.32 | O=C1CC(c2cccc(Cl)c2)[C@H]([N+](=O)[O-])[C@@H](c2ccc(O)cc2)N1Cc1cccnc1 (stereo not given in full)
7 | 0.14 | O=C1CC(c2ccccc2Br)[C@H]([N+](=O)[O-])[C@@H](c2ccc(O)cc2)N1Cc1cccnc1 (mixture of isomers)
8 | 0.35 | O=C1CC(c2cccc(Br)c2)[C@H]([N+](=O)[O-])[C@@H](c2ccc(O)cc2)N1Cc1cccnc1 (stereo in doubt; 1)
9 | > 3.7 | O=C1CC(c2ccc(Br)cc2)[C@H]([N+](=O)[O-])[C@@H](c2ccc(O)cc2)N1Cc1cccnc1 (stereo not given in full)
10 | 0.95 | O=C1CC(c2ccccc2Br)[C@H]([N+](=O)[O-])[C@@H](c2ccc(O)cc2)N1Cc1cccnc1 (single isomer, unassigned; (-))

Second part, the compound before the results:

Row | Compound | IC50 [µM]
11 | O=[N+]([O-])[C@H]1C(c2ccccc2Br)CCN(Cc2cccnc2)[C@@H]1c1ccc(O)cc1 (single isomer, unassigned; (+)) | 0.0058
12 | O=C1CC(c2cccc(Br)c2)[C@H](NO)[C@@H](c2ccc(O)cc2)N1Cc1cccnc1 (stereo not given in full) | > 3.7
13 | O=C1CC(c2ccccc2Br)[C@H]([N+](=O)[O-])[C@@H](c2ccc(O)c(O)c2)N1Cc1cccnc1 (single isomer, unassigned; (-)) | 1.2
14 | O=[N+]([O-])[C@H]1C(c2ccccc2Br)CCN(Cc2cccnc2)[C@@H]1c1ccc(O)c(O)c1 (stereo in doubt; 8-(-)) | > 0.31
15 | COc1ccc([C@@H]2[C@@H]([N+](=O)[O-])C(c3ccccc3Br)CC(=O)N2Cc2cccnc2)cc1 (stereo not given in full) | > 1.2
16 | O=[N+]([O-])[C@H]1C(c2ccccc2Br)CCN(Cc2cccnc2)[C@@H]1c1ccc(O)c(O)c1 (single isomer, unassigned; (+)) | 0.0019
17 | O=[N+]([O-])[C@H]1C(c2ccccc2Br)CCN(Cc2cccnc2)[C@@H]1c1ccc(O)cc1 (mixture of isomers) | 0.0082
18 | O=C1CC(c2ccccc2Br)[C@H]([N+](=O)[O-])[C@@H](c2ccc(O)c(O)c2)N1Cc1cccnc1 (single isomer, unassigned; (+)) | 0.03
19 | O=[N+]([O-])[C@H]1C(c2ccccc2Br)C=CN(Cc2cccnc2)[C@@H]1c1ccc(O)c(O)c1 (stereo not given in full) | 0.013
20 | O=C1CC(c2ccccc2Br)[C@H]([N+](=O)[O-])[C@@H](c2ccc(O)c(CO)c2)N1Cc1cccnc1 (stereo not given in full) | > 1.2
21 | Nc1cc([C@@H]2[C@@H]([N+](=O)[O-])C(c3ccccc3Br)CC(=O)N2Cc2cccnc2)ccc1O (stereo not given in full) | 0.097
22 | O=C1CC(c2ccccc2Br)[C@H]([N+](=O)[O-])[C@@H](c2ccc(O)cc2)N1Cc1cccnc1 (single isomer, unassigned; (+)) | 0.075
23 | O=[N+]([O-])[C@H]1C(c2ccccc2Br)CCN(Cc2cccnc2)[C@@H]1c1ccc(O)c(O)c1 (mixture of isomers) | 0.0037
24 | O=C1CC(c2ccccc2Br)[C@H]([N+](=O)[O-])[C@@H](c2ccc(O)c(O)c2)N1Cc1cccnc1 (mixture of isomers) | 0.046
25 | O=[N+]([O-])[C@H]1C(c2ccccc2Br)CCN(Cc2cccnc2)[C@@H]1c1ccc(O)cc1 (single isomer, unassigned; (-)) | > 0.31

Reference: ChEMBL document CHEMBL1145793, “Discovery and structure-activity relationships of novel piperidine inhibitors of farnesyltransferase” (J Med Chem, 2003)
